Assay results reported in article PMC4796946 (Nature, 2015).
“Also recorded” adds a separate entry of the source.

Tests used:
[1] = tested on: GPR65 mutant receptors (D153A, R187L, F242A, Y272A); assay: cAMP reporter assay at GPR65 mutant receptors; type: cell-based, human; conditions: GPR65 R187L, F242A, Y272A
In short: (§1)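 GloSensor cAMP assay in HEK293-T cells co-transfected with receptor (wild-type or mutant) and GloSensor 7A, plated at 15,000 cells/well for at least 6 h. Cells were loaded with luciferin (4 mM, pH 8.4, 90 min, 37 °C), which was then removed. Test compound was added in NaOH-adjusted pH solutions (HBSS, 10 mM HEPES, 10 mM MES), 20 min at room temperature. Luminescence is given as RLU fold of buffer basal. Curves were fitted with a 4-parameter logistic; n≥3.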

[2] = target: GPR65 mutant receptors (D153A, R187L, F242A, Y272A) (Homo sapiens, UniProt Q8IYL9, D153A); assay: cAMP reporter assay at GPR65 mutant receptors; type: cell-based; conditions: GPR65 D153A
In short: as §1

control HEK293 T cells = assay: cAMP reporter assay at control HEK293 T cells; type: cell-based, human
In short: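 Control HEK293-T cells were run in the GloSensor cAMP format: luciferin loading at 4 mM, pH 8.4, 90 min, 37 °C, then removal. Test compound in pH-adjusted HBSS/HEPES/MES buffer was applied for 20 min at room temperature before luminescence reading. Results are normalised fold of basal from at least three assays, each at least in triplicate (≥16 measurements).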

GPR65 = GPR65 (Homo sapiens, UniProt Q8IYL9); assay: Split-luciferase cAMP reporter assay, GPR65; type: cell-based; conditions: for activity at GPR65: effect on proton response, cAMP; for inhibition of GPR65: receptors activated by protons or by BTB09089
In short: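 GPR65 was co-transfected with the GloSensor reporter into HEK293-T cells, which were then luciferin-loaded (4 mM, pH 8.4, 90 min, 37 °C). Test compound was applied in pH-adjusted HBSS/HEPES/MES buffer for 20 min at room temperature. The receptor was activated either by protons at pH 7.40 or by 30 μM reference agonist at pH 8.40. Luminescence was normalised to buffer basal. Data come from at least three assays, each at least in triplicate (≥16 measurements total).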

GPR68 [3] = target: T1, GPR68 (Homo sapiens, UniProt Q15743); assay: Split-luciferase; type: cell-based; conditions: for stimulation of cAMP production by benzodiazepines: 10 μM, pH 6.50 or 7.40
In short: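 HEK293-T cells were co-transfected with receptor and GloSensor 7A reporter and plated at least 6 h at 15,000 cells/well in 1% dialysed FBS DMEM. Cells were loaded with 4 mM luciferin in drug buffer, pH 8.4, for 90 min at 37 °C; luciferin was then removed. Proton concentration-responses ran without and with rising test compound levels premixed in pH-adjusted HBSS/HEPES/MES (TAPS at high pH; BSA for some). Plates stood 20 min at room temperature before luminescence reading. Data were fitted to an allosteric operational model, with proton pEC50 as pKA.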

phosphodiesterases = assay: Phosphodiesterase inhibition
GPR4 = GPR4 (Homo sapiens, UniProt P46093); assay: Split-luciferase cAMP reporter assay, GPR4; type: cell-based; conditions: effect on proton response
In short: as §1

5-HT2B = 5-HT2B (Homo sapiens, UniProt P41595); assay: Radioligand binding profiling; conditions: profiling against 58 GPCRs, ion channels, and transporters
In short: (§2)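 Membranes came from animal brain tissue, stable cell lines or transiently transfected HEK293-T cells. Competition binding used a fixed radioligand concentration, incubated in the dark at 22 °C, and was ended by vacuum filtration onto GF/B filters, followed by beta counting. Values are mean pKi (n=2–4).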

[4] = tested on: PKA and MAP kinase pathways; type: cell-based, human; conditions: 50 μM, 10 min, GPR68-expressing HEK293 cells
A2A receptor = A2A receptor (Homo sapiens, UniProt P29274); assay: Radioligand binding profiling; conditions: profiling against 58 GPCRs, ion channels, and transporters
In short: as §2

GPR68 [5] = target: T1, GPR68; assay: Calcium mobilization assay; type: cell-based; conditions: 10 μM, GPR68 wild-type
In short: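 HEK293-T cells were transfected, plated overnight in DMEM with 1% dialysed FBS at 15,000 cells/well, then loaded 60 min at 37 °C (5% CO2) with Fluo-4 Direct dye in drug buffer containing 2.5 mM probenecid, pH 8.0. Test compound was added first (10 μM final before the pH addition), followed by 10 min reading. pH solutions (HBSS, 7 mM each HEPES/HEPPS/MES, NaOH-adjusted) were then added. Fluorescence was read 1/s for 4 min and expressed as fold of basal; n=3.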

[6] = tested on: wild-type and GPR68 KO mice; assay: Fear conditioning; type: in vivo
GPR68 [7] = target: T1, GPR68; assay: PI hydrolysis assay in GPR68-transfected HEK293-T cells; type: cell-based; conditions: 10 μM, under equilibrium
In short: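 Transfected HEK293-T cells (24 h) were plated in 10% FBS DMEM. After 5 h they were labelled overnight with 3H-inositol (1 μCi/well) in inositol-free DMEM with 5% dialysed FBS. Cells were washed with HBSS, 10 mM HEPES, 10 mM MES, 20 mM LiCl, pH 8.4. pH-adjusted solutions containing 20 mM LiCl and 10 μM test compound were applied for 20 min. Extraction used 50 mM ice-cold formic acid, 4 °C for 30 min; extracts were bead-captured (4 °C, 30 min) and counted as cpm; n=3.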

[8] = cited from earlier work
GPR68 [9] = target: T1, GPR68; assay: Yeast growth assay, GPR68 paired with chimeric Gq yeast; type: cell-based; conditions: library screen at 10 μM
In short: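 Yeast with receptor were diluted in SD-His-Ura medium to OD600 0.02 final. Test compound was 10 μM final, in triplicate, with 3-amino-1,2,4-triazole (pH 5.4) at a level set by titration without ligand. Growth ran at 30 °C for 2–5 days. Cells were resuspended and read at OD600. % growth stimulation = […], given as mean ± SEM of three wells.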

GABAA receptor = assay: Radioligand binding profiling
In short: as §2

[10] = cAMP production, proton as agonist

Sequence of GPR65 (Q8IYL9 whole entry): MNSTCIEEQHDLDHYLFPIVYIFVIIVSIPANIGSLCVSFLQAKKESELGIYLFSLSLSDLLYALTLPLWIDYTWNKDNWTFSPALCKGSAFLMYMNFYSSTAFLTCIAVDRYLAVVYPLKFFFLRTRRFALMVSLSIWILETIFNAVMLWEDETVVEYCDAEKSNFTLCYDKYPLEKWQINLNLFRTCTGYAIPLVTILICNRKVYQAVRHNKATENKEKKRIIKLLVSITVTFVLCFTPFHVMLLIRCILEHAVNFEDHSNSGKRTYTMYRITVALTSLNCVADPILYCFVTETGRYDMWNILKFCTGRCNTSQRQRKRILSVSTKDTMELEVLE
T1 sequence (Q15743 whole entry): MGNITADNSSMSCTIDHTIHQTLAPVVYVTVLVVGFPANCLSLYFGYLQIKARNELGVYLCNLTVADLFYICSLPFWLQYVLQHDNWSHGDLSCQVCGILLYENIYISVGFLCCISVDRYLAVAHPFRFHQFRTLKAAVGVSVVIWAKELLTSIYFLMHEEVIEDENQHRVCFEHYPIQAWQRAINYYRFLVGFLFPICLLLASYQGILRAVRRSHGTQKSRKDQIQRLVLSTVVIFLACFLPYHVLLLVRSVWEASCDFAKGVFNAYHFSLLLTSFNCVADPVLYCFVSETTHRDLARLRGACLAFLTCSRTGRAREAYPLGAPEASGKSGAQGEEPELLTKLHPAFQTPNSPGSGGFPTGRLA
Sequence of GPR65 mutant receptors (D153A, R187L, F242A, Y272A) (Homo sapiens, UniProt Q8IYL9, D153A) (Q8IYL9 whole entry D153A): as the sequence (Q8IYL9 whole entry) above, with D153A counted along it
Sequence of GPR4 (P46093 whole entry): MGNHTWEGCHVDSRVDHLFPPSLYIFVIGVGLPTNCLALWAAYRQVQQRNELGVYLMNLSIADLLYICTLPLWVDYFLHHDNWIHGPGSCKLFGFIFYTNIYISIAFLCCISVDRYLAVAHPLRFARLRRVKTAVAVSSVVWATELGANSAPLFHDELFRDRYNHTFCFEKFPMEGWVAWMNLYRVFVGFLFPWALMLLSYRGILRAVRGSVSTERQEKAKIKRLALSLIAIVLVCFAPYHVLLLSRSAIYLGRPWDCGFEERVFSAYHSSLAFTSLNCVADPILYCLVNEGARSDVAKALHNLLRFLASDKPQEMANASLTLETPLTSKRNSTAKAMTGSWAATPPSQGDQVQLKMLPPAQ
Sequence of 5-HT2B (P41595 whole entry): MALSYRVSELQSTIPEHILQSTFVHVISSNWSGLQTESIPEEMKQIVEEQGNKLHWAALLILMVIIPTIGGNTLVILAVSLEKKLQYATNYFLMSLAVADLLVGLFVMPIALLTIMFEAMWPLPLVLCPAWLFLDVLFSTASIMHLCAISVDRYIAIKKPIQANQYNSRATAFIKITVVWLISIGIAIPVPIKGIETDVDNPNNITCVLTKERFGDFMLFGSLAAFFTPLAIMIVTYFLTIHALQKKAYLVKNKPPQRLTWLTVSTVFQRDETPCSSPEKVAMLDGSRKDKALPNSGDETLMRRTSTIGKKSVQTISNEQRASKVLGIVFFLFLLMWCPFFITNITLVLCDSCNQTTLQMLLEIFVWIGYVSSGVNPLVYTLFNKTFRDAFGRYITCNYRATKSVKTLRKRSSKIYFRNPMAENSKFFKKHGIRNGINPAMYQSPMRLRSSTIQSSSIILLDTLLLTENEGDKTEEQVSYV
Sequence of A2A receptor (P29274 whole entry): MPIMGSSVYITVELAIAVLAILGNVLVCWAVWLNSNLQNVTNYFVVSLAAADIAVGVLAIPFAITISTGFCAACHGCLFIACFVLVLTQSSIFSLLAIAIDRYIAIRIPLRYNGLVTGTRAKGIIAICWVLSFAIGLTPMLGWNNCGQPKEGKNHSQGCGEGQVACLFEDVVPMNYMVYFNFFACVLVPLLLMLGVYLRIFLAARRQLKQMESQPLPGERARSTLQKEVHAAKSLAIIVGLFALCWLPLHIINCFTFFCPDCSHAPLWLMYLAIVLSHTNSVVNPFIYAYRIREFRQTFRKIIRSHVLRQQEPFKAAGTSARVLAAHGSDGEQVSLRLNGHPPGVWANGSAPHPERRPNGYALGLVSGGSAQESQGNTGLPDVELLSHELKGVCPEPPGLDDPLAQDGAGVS

COc1ccc(-c2csc(NC(=O)CSc3nc[nH]n3)n2)cc1OC [ZINC13684400]
effect of R187L, F242A, Y272A mutations on compound activity [1]: reduced the activity | effect of D153A mutation on compound activity [2]: much reduced the activity | activity at control cells (control HEK293 T cells): without measurable activity | mode of action at GPR65 (GPR65): allosteric agonist | potentiation of proton efficacy/activity at GPR65 (GPR65): did not potentiate | agonist activity at GPR65 (GPR65; pH 8.40): over 2 fold of basal

CN1N=C(SCc2ccc(Cl)cc2Cl)Sc2c1cnn(C)c2=O [BTB09089, reference compound]
effect of R187L, F242A, Y272A mutations on compound activity [1]: reduced the activity | effect of D153A mutation on compound activity [2]: no effect | agonist activity at GPR65 (qualitative) (GPR65): weak agonist activity | mode of action at GPR65 (GPR65): allosteric agonist | potentiation of proton efficacy/activity at GPR65 (GPR65): failed to potentiate

O=C1CN=C(c2ccccc2Cl)c2cc([N+](=O)[O-])ccc2N1 [clonazepam]
stimulation of cAMP production by benzodiazepines (GPR68 [3]): stimulated cAMP production in a GPR68- and pH-dependent manner

Nc1nc(-c2ccc(Cl)c(Cl)c2)c(-c2ccncc2)s1 [CGH2466]
allosteric effect (qualitative comparison) (GPR68 [3]; [10]): much lower than that of ogerin | GPR68 activity in the presence of Ro 20-1724 (GPR68 [3]; with phosphodiesterase inhibitor Ro 20-1724): minimal activity | phosphodiesterase inhibition (phosphodiesterases): potent phosphodieseterase inhibitor

Nc1nc(NCc2ccccc2)nc(-c2ccccc2CO)n1 [ogerin]
activity at GPR4 (GPR4): minimal PAM activity | affinity at 5-HT2B (5-HT2B): moderate affinity | allosteric effect (qualitative comparison) (GPR68 [3]; [10]): much higher allosteric effect than lorazepam | activation of PKA and MAP kinase pathways [4]: activate | affinity at A2A receptor (A2A receptor): moderate affinity | effect on proton-mediated calcium release (GPR68 [5]): inhibited | memory retrieval ([6]; GPR68 KO mice, 10 mg/kg): no effect | contextual-based fear memory ([6]; WT mice, 10 mg/kg): attenuated | cue-based memory ([6]; WT mice, 10 mg/kg): without effects | activity at GPR65 (GPR65): minimal PAM activity | effect on proton activity in PI hydrolysis (GPR68 [7]): slightly potentiated

O=C(Nc1nc(-c2ccc3c(c2)OCCO3)cs1)c1csnn1 [ZINC41613384]
inhibition of GPR65 (GPR65): GPR65-specific inhibition

OC1CCC(Nc2nc(-c3ccccc3)nc3[nH]ccc23)CC1 (centres unmarked) [SLV320]
phosphodiesterase inhibition (phosphodiesterases): potent phosphodieseterase inhibitor

Nc1nc(NCc2ccccc2)nc(-c2cccc(CO)c2)n1 [ZINC32547799]
effect on proton-mediated calcium release (GPR68 [5]): little effect | learning and memory ([6]; wild-type mice): no measurable effect | contextual and cue memory ([6]; wild-type mice, 10 mg/kg): no effect | learning ([6]; wild-type mice, 10 mg/kg): no effect | contextual and cue memory ([6]; wild-type mice, 30 mg/kg): no effect | learning ([6]; wild-type mice, 30 mg/kg): enhanced

Nc1nc(NCCCCc2ccccc2)nc(-c2ccccc2CO)n1 [C4]
allosteric effect (qualitative comparison) (GPR68 [3]; [10]): reduced allostery

Nc1nc(NCCc2ccccc2)nc(-c2ccccc2CO)n1 [C2]
α-factor (GPR68 [3]; allosteric operational model, proton as agonist): 22 | leftward shift of proton response relative to ogerin (GPR68 [3]; cAMP production): 3 fold

O=C1Nc2ccc(Cl)cc2C(c2ccccc2Cl)=NC1O (centres unmarked) [lorazepam]
activity at GPR4 (GPR4): no activity | concentration in plasma during treatment [8]: micromolar | stimulation of cAMP production by benzodiazepines (GPR68 [3]): stimulated cAMP production in a GPR68- and pH-dependent manner | activation of PKA and MAP kinase pathways [4]: activate | stimulation of yeast growth (GPR68 [9]): more than two-fold | activity in panel of CNS targets (GABAA receptor): substantial activity | activity at GPR65 (GPR65): no activity

Cc1nc(-c2ncccn2)sc1C(=O)O[C@@H](c1ccccc1)c1ccncc1 [ZINC62678696]
inhibition of GPR65 (GPR65): GPR65-specific inhibition; also recorded: inhibited

O=C1CN=C(c2ccccc2F)c2cc(Cl)ccc2N1 [norfludiazepam]
stimulation of cAMP production by benzodiazepines (GPR68 [3]): stimulated cAMP production in a GPR68- and pH-dependent manner

O=C1CCc2cc(-c3csc(NC(=O)c4ccc(-c5ccccc5F)o4)n3)ccc2N1 [ZINC9468042]
inhibition of GPR65 (GPR65): GPR65-specific inhibition

Nc1nc(NCCCc2ccccc2)nc(-c2ccccc2CO)n1 [C3]
allosteric effect (qualitative comparison) (GPR68 [3]; [10]): reduced allostery

O=C1CN=C(c2ccccc2)c2cc(Cl)ccc2N1 [desmethyldiazepam]
stimulation of cAMP production by benzodiazepines (GPR68 [3]): stimulated cAMP production in a GPR68- and pH-dependent manner

CCCCNc1c(C(=O)OCC)c(C)nc2c1cnn2CC [tracazolate]
phosphodiesterase inhibition (phosphodiesterases): potent phosphodieseterase inhibitor
